Data set [1] deals with Schistosoma mansoni. Kind of data set: WHO-TDR: Schistosomiasis. Format: functional. More on the design: concentration or dose not given beside the values. In a few lines:
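Whole-organism screen of a 10,000-compound diverse library from Life Chemicals, filtered for drug-likeness and reactive groups, against larval and/or adult worms of Schistosoma mansoni Puerto Rican strain. The assay followed previously published standard procedures, with a reference drug as positive control. Activity is reported as percent inhibition and as IC50.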

In data set [2] the test system is Leishmania infantum. Kind of data set: WHO-TDR: Leishmaniasis. The format is functional, organism-based, Mus musculus. The settings on record: Macrophage. In a few lines: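 Antiparasitic potency, reported as IC50, was measured against intracellular Leishmania infantum amastigotes. The parasite strain was MHOM/MA(BE)/67, and murine peritoneal macrophages served as host cells for the screen of a 10,000-compound diverse library from Life Chemicals.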

Data set [3] in a line: WHO-TDR: Cytotoxicity. The format is toxicity, cell-based. The following applies: human, MRC5 cells.
Data set [4] relates to Trypanosoma brucei brucei. Kind of data set: WHO-TDR: Human African Trypanosomiasis (HAT). The format is functional, organism-based. The settings on record: Squib-427. The method in brief: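 Antiparasitic potency is reported as IC50. The screen covered 10,000 compounds from a diverse Life Chemicals library, filtered for drug-likeness and reactive groups, tested on whole bloodstream-form Trypanosoma brucei of the Squib 427 strain.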

Data set [5] deals with Onchocerca ochengi. Kind of data set: WHO-TDR: Onchocerciasis. The format is functional. Further details: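 at 12.5 µM on microfilariae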. The method in brief:
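Whole-organism screen of a 10,000-compound diverse library from Life Chemicals, filtered for drug-likeness and reactive groups, against microfilariae of Onchocerca ochengi or Onchocerca lienalis, used as animal-pathogen stand-ins for the human parasite. The assay followed previously published standard procedures, with reference drugs as positive controls. Activity is reported as percent inhibition and as IC50.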

The test system of data set [6] is Trypanosoma cruzi. Kind of data set: WHO-TDR: Chagas disease. The format is functional, organism-based, Homo sapiens. The settings on record: MRC5. In a few lines: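 A diverse library of 10,000 compounds from Life Chemicals, filtered for drug-likeness and reactive groups, was screened against intracellular amastigotes of Trypanosoma cruzi Tulahuen CL2 beta-galactosidase strain. The parasites were grown in MRC-5SV2 human lung fibroblast host cells, and a reference drug served as positive control under previously published standard procedures. Antiparasitic potency is given as IC50.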

Data set [7] concerns Brugia malayi. Kind of data set: WHO-TDR: Lymphatic Filariasis. Format: functional. More on the design: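 tested at 10 µM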. In a few lines:
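Whole-organism screen of a 10,000-compound diverse library from Life Chemicals, filtered for drug-likeness and reactive groups, against Brugia malayi microfilariae. The assay followed previously published standard procedures, with reference drugs as positive controls. Activity is reported as percent inhibition and as IC50.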

In data set [8] the test system is Plasmodium falciparum K1. Kind of data set: WHO-TDR: Malaria. The format is functional, organism-based, Homo sapiens. The settings on record: Erythrocyte. In a few lines: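 Antiplasmodial potency, expressed as IC50, was measured in a whole-organism assay on intra-erythrocytic Plasmodium falciparum K1 in human red blood cells. The screened library held 10,000 diverse compounds from Life Chemicals.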

≈ marks a conversion by molar mass, not a printed value.

As for `O=C(Nc1ccc(OC(F)(F)F)cc1)c1csc(NS(=O)(=O)c2cccs2)n1`, the entries for the “% Inhibition” value in data set [1], in data set [5] and in data set [7] were 0%, 100% and 20%, respectively. Further, the IC50 in data set [2], in data set [3], in data set [4], in data set [6] and in data set [8] was above 13.5 µg/mL throughout.
In the case of `O=C(CS(=O)(=O)Cc1ccccc1)Nc1cc(Cl)cc(Cl)c1`, the figures for the “% Inhibition” value in data set [1], in data set [5] and in data set [7] were 0%, 100% and 0%, respectively. Further, the IC50 in data set [2], in data set [3], in data set [4], in data set [6] and in data set [8] was above 10.7 µg/mL throughout.
Take `COc1ccc(CC(=O)N2CCN(c3nccn3-c3cccc(Cl)c3)CC2)cc1OC`: the “% Inhibition” value came out at 16.7% in data set [1], 0% in data set [5] and 0% in data set [7]. The IC50 was 0.464 µg/mL (≈ 1.05 µM) in data set [2]; above 14.3 µg/mL in data set [3]; above 14.3 µg/mL in data set [4]; above 14.3 µg/mL in data set [6]; above 14.3 µg/mL in data set [8].
`O=C(Cc1csc(NC(=O)c2ccc(=O)[nH]c2)n1)NCc1cccs1`: the “% Inhibition” value in data set [1] is on record as 100%; in data set [5], 0%; in data set [7] it was 20%. In addition, the IC50 in data set [2], in data set [3], in data set [4], in data set [6] and in data set [8] was above 11.2 µg/mL throughout.
Regarding `Cc1cc(C(=O)Nc2nc(-c3cc4ccccc4o3)cs2)on1`, the “% Inhibition” value in data set [1] came out at 0%; in data set [5], 100%; in data set [7], 20%. For the same compound, the IC50 in data set [2] is 3.16 µg/mL (≈ 9.71 µM); in data set [3] it was above 9.76 µg/mL; in data set [4] it was above 9.76 µg/mL; in data set [6] it was above 9.76 µg/mL; in data set [8], above 9.76 µg/mL.
For `O=C(CSc1ccc(NC(=O)c2cccs2)nn1)c1ccc(Cl)cc1`, the figures for the “% Inhibition” value in data set [1], in data set [5] and in data set [7] were 0%, 100% and 0%, respectively. Moreover, the IC50 was above 11.7 µg/mL in data set [2]; 3.14 µg/mL (≈ 8.05 µM) in data set [3]; above 11.7 µg/mL in data set [4]; above 11.7 µg/mL in data set [6]; above 11.7 µg/mL in data set [8].
With `Cc1cc(C)c(S(=O)(=O)NCCNc2ccc(Nc3cccc(C)n3)nn2)c(C)c1`, the “% Inhibition” value in data set [1] is recorded as 33.3%; in data set [5] it was 100%; in data set [7], 0%. The IC50 in data set [2] turned out to be 5.4 µg/mL (≈ 12.7 µM); in data set [3] it was 6.74 µg/mL (≈ 15.8 µM); in data set [4], 4.14 µg/mL (≈ 9.71 µM); in data set [6], 4.46 µg/mL (≈ 10.5 µM); in data set [8], 2.41 µg/mL (≈ 5.65 µM).
Consider `O=C(c1ccco1)N(CCCn1ccnc1)c1nc2c(F)cc(F)cc2s1`, for which the “% Inhibition” value in data set [1] came to 0%; in data set [5], 100%; in data set [7] it was 0%. Further, the IC50 in data set [2] is above 12.7 µg/mL; in data set [3], 7.77 µg/mL (≈ 20 µM); in data set [4], 4.08 µg/mL (≈ 10.5 µM); in data set [6], 3.97 µg/mL (≈ 10.2 µM); in data set [8], 0.533 µg/mL (≈ 1.37 µM).
`COc1ccc(-c2ccc(=O)n(CCCNC(=O)Cc3ccc(F)cc3)n2)cc1`: the results for the “% Inhibition” value in data set [1], in data set [5] and in data set [7] were 0%, 100% and 0%, respectively. For the same compound, the half-maximal inhibitory concentration (IC50) in data set [2] was above 11.9 µg/mL; in data set [3], 11.3 µg/mL (≈ 28.7 µM); in data set [4], above 11.9 µg/mL; in data set [6], above 11.9 µg/mL; in data set [8], above 11.9 µg/mL.
Take `Cc1csc(NC(=O)CSc2nc(-c3ccccc3)c(N)s2)n1`: the figures for the “% Inhibition” value in data set [1], in data set [5] and in data set [7] were 0%, 50% and 33.33%, respectively. The IC50 in data set [2] is 0.352 µg/mL (≈ 0.971 µM); in data set [3] it was above 10.9 µg/mL; in data set [4], above 10.9 µg/mL; in data set [6], 7.18 µg/mL (≈ 19.8 µM); in data set [8], above 10.9 µg/mL.
For `CCn1ccc(C(=O)Nc2ccc3nc(SC)sc3c2)n1`, the “% Inhibition” value is 0% in data set [1], 100% in data set [5] and 0% in data set [7]. For the same compound, the IC50 in data set [2] was above 9.55 µg/mL; in data set [3] it was above 9.55 µg/mL; in data set [4], above 9.55 µg/mL; in data set [6], above 9.55 µg/mL; in data set [8], 0.955 µg/mL (≈ 3 µM).
As for `Cc1ccnc(Nc2ccc(NCCNS(=O)(=O)c3ccc(F)cc3)nn2)c1`, the “% Inhibition” value in data set [1] is on record as 0%; in data set [5], 100%; in data set [7] it was 50%. For the same compound, the half-inhibitory concentration (IC50) is 3.91 µg/mL (≈ 9.71 µM) in data set [2]; above 12.1 µg/mL in data set [3]; 3.91 µg/mL (≈ 9.71 µM) in data set [4]; 4.13 µg/mL (≈ 10.3 µM) in data set [6]; 12.1 µg/mL (≈ 30 µM) in data set [8].
Take `CC(=O)N1CCc2ccc(NC(=O)c3ccc(F)c(F)c3)cc21`: the “% Inhibition” value in data set [1] is recorded as 8.3%; in data set [5], 75%; in data set [7] it was 0%. In addition, the IC50 in data set [2] was 0.307 µg/mL (≈ 0.971 µM); in data set [3], above 9.49 µg/mL; in data set [4], above 9.49 µg/mL; in data set [6], 2.93 µg/mL (≈ 9.25 µM); in data set [8], above 9.49 µg/mL.
In the case of `Cn1nccc1C(=O)Nc1nc2c(s1)CSc1ccccc1-2`, the figures for the “% Inhibition” value in data set [1], in data set [5] and in data set [7] were 100%, 100% and 0%, respectively. For the same compound, the IC50 in data set [2] is 3.19 µg/mL (≈ 9.71 µM); in data set [3] it was 0.145 µg/mL (≈ 0.442 µM); in data set [4], 0.315 µg/mL (≈ 0.959 µM); in data set [6], 2.05 µg/mL (≈ 6.23 µM); in data set [8], above 9.85 µg/mL.
For the compound `O=C(CN1CCN(c2nccn2-c2cccc(Cl)c2)CC1)Nc1ccc(F)cc1F`, the “% Inhibition” value is 0% in data set [1], 100% in data set [5] and 0% in data set [7]. The concentration for half-maximal inhibition (IC50) in data set [2] is 4.9 µg/mL (≈ 11.4 µM); in data set [3] it was above 15.1 µg/mL; in data set [4], 4.79 µg/mL (≈ 11.1 µM); in data set [6], 4.67 µg/mL (≈ 10.8 µM); in data set [8], 12.6 µg/mL (≈ 29.2 µM).
For the compound `COc1ccc(C(=O)C2C(=O)N(c3ccccc3)N=C2C)c(OC)c1` (stereo unspecified), the “% Inhibition” value is given as 0% in data set [1], 100% in data set [5] and 0% in data set [7]. Besides, the IC50 in data set [2], in data set [3], in data set [4], in data set [6] and in data set [8] was above 10.2 µg/mL in each case.
For the compound `NC(=O)c1ccc(NC(=O)CCCn2nc(-c3ccc(Cl)cc3)ccc2=O)cc1`, the “% Inhibition” value in data set [1] is given as 16.7%; in data set [5], 100%; in data set [7], 0%. Also, the half-maximal inhibitory concentration (IC50) in data set [2], in data set [3], in data set [4], in data set [6] and in data set [8] was above 12.3 µg/mL in each case.
With `Cc1c(Cl)cccc1-n1c(-c2ccc(F)cc2)cn2c3c(=O)n(C)c(=O)n(C)c3nc12`, the “% Inhibition” value in data set [1] is recorded as 0%; in data set [5], 100%; in data set [7], 20%. Besides, the IC50 in data set [2] is 4.25 µg/mL (≈ 9.71 µM); in data set [3], 6.43 µg/mL (≈ 14.7 µM); in data set [4] it was 3.81 µg/mL (≈ 8.7 µM); in data set [6], above 13.1 µg/mL; in data set [8], 2.97 µg/mL (≈ 6.79 µM).
For the compound `CCOC(=O)c1sc(NC(=O)C2CCCN2S(C)(=O)=O)nc1-c1ccccc1` (stereo unspecified), the “% Inhibition” value came to 0% in data set [1], 100% in data set [5] and 0% in data set [7]. Also, the IC50 in data set [2], in data set [3], in data set [4], in data set [6] and in data set [8] was above 12.7 µg/mL in each case.
As for `COc1ccc(C)cc1S(=O)(=O)N1CCN(c2ccc(-c3cccs3)nn2)CC1`, the “% Inhibition” value in data set [1], in data set [5] and in data set [7] was 0% throughout. Further, the IC50 in data set [2] is 0.418 µg/mL (≈ 0.971 µM); in data set [3], above 12.9 µg/mL; in data set [4], above 12.9 µg/mL; in data set [6], above 12.9 µg/mL; in data set [8], above 12.9 µg/mL.
Consider `Cc1ccc(S(=O)(=O)N(C)CC(O)COc2c(C)cc(C)cc2C)cc1` (stereo unspecified), for which the “% Inhibition” value in data set [1] was found to be 0%; in data set [5], 100%; in data set [7], 0%. Besides, the IC50 is above 11.3 µg/mL in data set [2]; above 11.3 µg/mL in data set [3]; 9.55 µg/mL (≈ 25.3 µM) in data set [4]; 3.81 µg/mL (≈ 10.1 µM) in data set [6]; above 11.3 µg/mL in data set [8].
With `CCn1nc(C)cc1C(=O)N1CCN(c2nc3c(C)ccc(C)c3s2)CC1`, the “% Inhibition” value in data set [1] is reported as 16.7%; in data set [5] it was 100%; in data set [7], 0%. Further, the IC50 in data set [2], in data set [3], in data set [4], in data set [6] and in data set [8] was above 11.5 µg/mL in each case.

For the origin of these results see ChEMBL document CHEMBL2093137, “WHO-TDR NTD Screening”.
